# Measured values pooled from the literature.
# Each line is one published result; the experiments were not run side by side.
# Organism: Escherichia coli
Structure (SMILES),assay,system,conditions,quantity,result
Cc1c(NC(=O)CC2=NC(=O)CS2)c(=O)n(-c2ccccc2)n1C,"microbial killing, broth dilution",,,MBC,0.5 µg/mL
COc1ccc(-n2cc(COc3cccc4cccnc34)nn2)cc1,"microbial growth, broth dilution",ATCC25922,,IC50,376 µg/mL
CC1(C)S[C@@H]2[C@H](NC(=O)C(C(=O)O)c3ccccc3)C(=O)N2[C@H]1C(=O)O (stereo partly drawn),"microbial growth, well diffusion",BW25113,200 µM,inhibition zone,15 mm
COc1ccc(-c2nc3ccccc3n2Cc2ccccc2)cc1OC,"microbial growth, broth dilution",ATCC25922,,MIC,64 µg/mL
O=C(N[C@H](CO)[C@H](O)c1ccc([N+](=O)[O-])cc1)C(Cl)Cl,microbial growth,ATCC25922,,MIC90,0.98 µg/mL
CCN1CCN(C(=O)N[C@@H](C(=O)N[C@@H]2C(=O)N3[C@@H]2SC(C)(C)[C@@H]3C(=O)O)c2ccccc2)C(=O)C1=O,"microbial growth, well diffusion",BW25113,200 µM,inhibition zone,19 mm
C=CCOc1c(C)c(O)c(C(=O)/C=C/c2ccccc2)c(OC)c1C,"microbial killing, broth dilution",ATCC25922,,MBC,> 5000 µg/mL
COc1cc(C=CC(=O)CC(c2ccc([N+](=O)[O-])cc2)n2ccnc2)ccc1O (stereo not drawn),"microbial growth, disc diffusion",ATCC25922,250 µg/mL,inhibition zone,7.67 mm
O=[N+]([O-])c1ccc(-c2nc3ccccc3n2Cc2ccccc2)cc1,"microbial growth, broth dilution",ATCC25922,,MIC,64 µg/mL
CC(C)Oc1c(NC(=O)c2ccc(NC(=O)[C@H](CC(N)=O)NC(=O)c3cccc(NC(=O)c4ccc(C#N)cc4)c3)cc2)ccc(C(=O)Nc2ccc(C(=O)O)cc2)c1O,microbial growth,DSM1116,,MIC,> 64 µg/mL
NS(=O)(=O)c1ccc(-n2cc(COc3cccc4cccnc34)nn2)cc1,"microbial growth, broth dilution",ATCC25922,,IC50,880 µg/mL
N=C(N)c1cccc(OCc2cccc(COc3cccc(C(=N)N)c3)c2)c1,microbial growth,BW25113,,MIC,> 200 µg/mL
O=C(O)c1cn(C2CC2)c2cc(N3CCNCC3)c(F)cc2c1=O,"microbial growth, disc diffusion",,"100 µg/mL, 24 h",inhibition zone,17 mm
N=C(N)c1ccc(OCCSCCOc2ccc(C(=N)N)cc2)cc1,"microbial growth, broth dilution",BW25113,,MIC,> 200 µg/mL
Cc1sc(C)c(-c2ccc(O)c(O)c2)c1Br,microbial growth,AS19,10 h,IC50,10.8 µM
COc1cc(C=CC(=O)CC(c2ccc(N(C)C)cc2)n2ccnc2)ccc1O (stereo not drawn),"microbial growth, disc diffusion",ATCC25922,250 µg/mL,inhibition zone,8 mm
CCCCCCCC(=O)Oc1c(C)c(O)c(C(=O)/C=C/c2ccccc2)c(OC)c1C,"microbial killing, broth dilution",ATCC25922,,MBC,> 5000 µg/mL
O=c1cccccc1Sc1cccccc1=O,"microbial growth, broth dilution",ATCC35218,,MIC80,13.2 µM
CN1CC(O)=C(C(=O)NC(C(=O)NC2C(=O)N3C2SC(C)(C)C3C(=O)O)c2ccccc2)C1=O (stereo not drawn),"microbial growth, well diffusion",BW25113,200 µM,inhibition zone,10.5 mm
COc1ccc(-n2cc(COc3cc(C(C)C)ccc3C)nn2)cc1,"microbial growth, broth dilution",ATCC25922,,IC50,320 µg/mL
C[C@H]1NCc2cc(-c3ccc4c(=O)c(C(=O)O)cn(C5CC5)c4c3OC(F)F)ccc21,"microbial growth, broth dilution",,,MIC50,≤ 0.03 µg/mL
COc1cc(C=Cc2cc(-c3ccccc3)nc(O)n2)ccc1O,"microbial growth, disc diffusion",ATCC25922,250 µg/mL,inhibition zone,6 mm
C#CCCCCCCCCCCCC(O)CC(O)CO (stereo not drawn),"microbial growth, broth dilution",ATCC35218,,IC50,> 200 µg/mL
Oc1ccc(-c2cc(Cl)sc2Cl)cc1O,microbial growth,AS19,10 h,IC50,6.1 µM
N=C(N)c1ccc(OCc2ccccc2COc2ccc(C(=N)N)cc2)cc1,"microbial growth, broth dilution",W3110,,MIC,> 200 µg/mL
COc1c(C)c(OS(=O)(=O)c2ccc3ccccc3c2)c(C)c(OS(=O)(=O)c2ccc3ccccc3c2)c1C(=O)/C=C/c1ccccc1,"microbial killing, broth dilution",ATCC25922,,MBC,> 5000 µg/mL
CC1(C)S[C@@H]2[C@H](NC(=O)[C@H](N)c3ccccc3)C(=O)N2[C@H]1C(=O)O,"microbial growth, disc diffusion",,50 µg/disc,inhibition zone,21 mm
COc1c(C)c(OC(C)=O)c(C)c(O)c1C(=O)/C=C/c1ccccc1,"microbial killing, broth dilution",ATCC25922,,MBC,> 5000 µg/mL
Cc1ccc2nc(-c3ccc([N+](=O)[O-])cc3)[nH]c2c1,"microbial growth, broth dilution",ATCC25922,,MIC,64 µg/mL
O=[N+]([O-])c1ccc(-n2cc(COc3cccc4cccnc34)nn2)cc1,"microbial growth, broth dilution",ATCC25922,,IC50,664 µg/mL
CC(C)CC1NC(=O)C(C(=O)NC(C(=O)NC2C(=O)N3C2SC(C)(C)C3C(=O)O)c2ccccc2)=C1O (stereo not drawn),"microbial growth, well diffusion",BW25113,200 µM,inhibition zone,9 mm
CCCCCCCCCC(=O)Oc1c(C)c(O)c(C(=O)/C=C/c2ccccc2)c(OC)c1C,"microbial killing, broth dilution",ATCC25922,,MBC,> 5000 µg/mL
O=S(=O)(Oc1cccc2cccnc12)c1ccccc1,"microbial growth, broth dilution",ATCC25922,,IC50,277 µg/mL
C#CCCCCCCCCC=CCC(O)CC(O)CO (stereo not drawn),"microbial growth, broth dilution",ATCC35218,,IC50,> 200 µg/mL
Cc1ccc(C(C)C)cc1OCc1cn(-c2ccc(S(N)(=O)=O)cc2)nn1,"microbial growth, broth dilution",ATCC25922,,IC50,289 µg/mL
COc1c(N2C[C@@H]3CCCN[C@@H]3C2)c(F)cc2c(=O)c(C(=O)O)cn(C3CC3)c12,microbial growth,ATCC35218,,MIC90,0.06 µg/mL
CC(C)c1ccc(O)c(=O)cc1,"microbial growth, broth dilution",ATCC35218,,MIC80,58.1 µM
COc1c(C)c(OS(=O)(=O)c2ccc3ccccc3c2)c(C)c(O)c1C(=O)/C=C/c1ccccc1,"microbial killing, broth dilution",ATCC25922,,MBC,> 5000 µg/mL
O=C(Sc1cccccc1=O)c1cccc(C(F)(F)F)c1,"microbial growth, broth dilution",ATCC35218,,MIC80,19.8 µM
Clc1ccc(-c2nc3ccccc3n2Cc2ccccc2)cc1,"microbial growth, broth dilution",ATCC25922,,MIC,128 µg/mL
c1ccc(-n2cc(COc3cccc4cccnc34)nn2)cc1,"microbial growth, broth dilution",ATCC25922,,IC50,408 µg/mL
O=C(N/N=C/c1ccc([N+](=O)[O-])o1)c1ccc(O)cc1,microbial growth,ATCC25922,,MIC90,0.49 µg/mL
N=C(N)c1ccccc1OCc1ccccc1COc1ccccc1C(=N)N,microbial growth,BW25113,,MIC,> 200 µg/mL
CC(C)c1cccc(=O)c(O)c1,"microbial growth, broth dilution",ATCC35218,,MIC80,44.4 µM
CC1(C)S[C@@H]2[C@H](NC(=O)[C@H](N)c3ccc(O)cc3)C(=O)N2[C@H]1C(=O)O,"microbial growth, disc diffusion",ATCC25922,250 µg/mL,inhibition zone,11.2 mm
Cc1ccc(-n2cc(COc3cccc4cccnc34)nn2)cc1,"microbial growth, broth dilution",ATCC25922,,IC50,176 µg/mL
COc1cc(C=Cc2cc(-c3ccc(N(C)C)cc3)nc(O)n2)ccc1O,"microbial growth, disc diffusion",ATCC25922,500 µg/mL,inhibition zone,11 mm
COc1c(C)c(O)c(C)c(O)c1C(=O)/C=C/c1ccccc1,"microbial killing, broth dilution",ATCC25922,,MBC,> 5000 µg/mL
